Assay outcomes from PubChem BioAssay.
PG9 binder: small molecules binding HIV-1 gp120 antibody PG9. inhibition, % at 6.7 µM. TR-FRET gp120-PG9 antibody binding. actives 0.43% (n = 360,000); in the data active means inhibition above about 8.5%
beta cell repl: MIN6 beta-cell proliferation induction; proliferation, % at 10 µM; MIN6 cells proliferation, ATPlite luminescence, 48 h; cells starved in 0.2% serum; 100% = growth in 10% serum; AID 2380; actives 0.29% (n = 330,000);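 active means compounds whose signal lies at least 3.5 SD above the mean of all wells on their plate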
iPSC survival up: hiPSC single-cell survival enhancement; AID 602274; survival enhancement, % at 20 µM; ATPlite luminescence; 100% = ROCK inhibitor wells, 0% = DMSO; actives 0.044% (n = 360,000); in the data active means survival enhancement above about 18%;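 further: cells exposed to compounds for 16 hours before the ATP read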
TAG inh: inhibitors of triacylglycerol accumulation. H9c2 cells, Nile Red lipid (TAG) fluorescence; cells loaded with 200 µM oleic acid. inhibition, % at 12.5 µM. actives 0.66% (n = 230,000);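 active means pattern-corrected inhibition of lipid staining of at least 50% with the nuclear-stain viability signal not falling by more than 50%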
NR1D1 modulator: modulates human Rev-erb alpha binding to DNA; P20393; Rev-erbα–FITC-DNA binding, fluorescence polarization, 90 min; activity, % at 10 µM; actives 0.79% (n = 370,000); AID 1259318;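 active means activity above about 14%, limit read from the data; passing the limit was not always enough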
Target sequence (P20393 whole entry, looked up): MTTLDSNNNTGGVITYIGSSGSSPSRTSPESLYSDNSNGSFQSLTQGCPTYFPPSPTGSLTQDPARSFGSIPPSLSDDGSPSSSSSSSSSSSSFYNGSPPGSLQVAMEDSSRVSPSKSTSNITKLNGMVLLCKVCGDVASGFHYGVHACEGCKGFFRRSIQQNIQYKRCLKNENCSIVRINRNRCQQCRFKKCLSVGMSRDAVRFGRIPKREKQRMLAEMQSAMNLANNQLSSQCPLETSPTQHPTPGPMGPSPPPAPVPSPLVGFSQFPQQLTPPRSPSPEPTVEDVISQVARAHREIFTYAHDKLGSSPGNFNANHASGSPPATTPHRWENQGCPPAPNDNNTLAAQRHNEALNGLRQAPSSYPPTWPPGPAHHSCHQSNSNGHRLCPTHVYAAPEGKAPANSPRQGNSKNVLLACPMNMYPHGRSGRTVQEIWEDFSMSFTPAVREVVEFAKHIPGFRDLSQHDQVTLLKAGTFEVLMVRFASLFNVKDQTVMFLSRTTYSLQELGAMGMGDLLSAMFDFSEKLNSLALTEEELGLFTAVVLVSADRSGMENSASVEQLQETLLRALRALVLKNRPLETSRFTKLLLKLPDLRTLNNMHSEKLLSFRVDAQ
T cruzi repl: blocks replication of Trypanosoma cruzi; AID 1885; actives 1.4% (n = 300,000); inhibition, % (no concentration beside the values); T. cruzi beta-gal in NIH3T3, luminescence, 90 h;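 active means mean inhibition across valid replicates above about 55%, limit read from the data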;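 further: signal also drops with host cell toxicity which is not excluded here; higher percent means less beta-gal luminescence so fewer parasites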
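Incubation – ≥90 h infection period, 3 h prior cell attachment · System – NIH/3T3 fibroblasts plus reporter T. cruzi · Doses – compound pinned at 50 nL/well, DMSO · Read-out basis – percent inhibition of parasite-derived β-gal signal · Signal – luminescent β-galactosidase signal after 60 min lysis · Also added – 5000 T. cruzi trypomastigotes/well · Medium – Low-serum DMEM with 2% FBS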
NR1D1 mod conf: Rev-erb alpha (human) modulation, hit confirmation | shares compounds with NR1D1 modulator | Rev-erb alpha FITC-DNA binding, fluorescence polarization, 90 min | activation, % at 25 µM | actives 61% (n = 3,000) | AID 1259319;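 active means activation at or above a set limit, or at least 3 SD above the negative control mean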
RORg DNA counter: counter-screen for Rev-erb alpha modulators: RORgamma DNA binding | shares compounds with NR1D1 modulator | purified RORgamma protein-FITC-DNA binding, fluorescence polarization | IC50, µM | actives 8% (n = 910) | AID 1259320;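 active means Compounds whose fitted half-maximal concentration for disrupting protein-DNA binding is below 10 micromolar; the record names Rev-erb in its text, so the target is in doubt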
Hits are given with their value; – = inactive; · = not tested or not shown. A selection: hits, their analogues and other compounds. The true share with any hit is near 2.9%.

SMILES	PG9 binder	beta cell repl	iPSC survival up	TAG inh	NR1D1 modulator	T cruzi repl	NR1D1 mod conf	others
Cc1oc2c(cc(NS(=O)(=O)c3cccs3)c3ccccc32)c1C(=O)OC(C)C	–	–	–	–	50	–	72
COc1cccc(CC2(CO)CCCN(Cc3ccc(CO)o3)C2)c1 (stereo unspecified)	–	–	–	–	–	–	·
Cc1ccc(-n2nc3ccc(NC(=O)c4cccc([N+](=O)[O-])c4C)cc3n2)cc1	–	–	–	–	26	–	–
COc1ccc(-c2oc(=O)c3cc(OC)c(OC)cc3c2C#C[C@]2(O)CC[C@H]3[C@@H]4CCc5cc(OC)ccc5[C@H]4CC[C@@]32C)cc1	–	–	–	–	30	·	–
O=C(CN(c1ccc(Cl)cc1)S(=O)(=O)c1ccc(Cl)c([N+](=O)[O-])c1)NCCc1ccc(F)cc1	–	–	–	·	–	–	·
CC(C)(C)n1nc(-c2ccc(Cl)cc2)c2c(N)ncnc21	–	–	–	–	–	–	·
O=C(O)CN1C(=O)/C(=C\c2cn(CC(=O)N3CCOCC3)c3ccccc23)SC1=S	–	–	–	–	39	–	39	RORg DNA counter=–
COC(=O)c1ccccc1NC(=O)c1cc2ncc(Br)cn2n1	–	–	–	–	23	–	–
CC12CCC(=O)N1C(C(=O)Nc1cc(C(F)(F)F)ccc1N1CCCCC1)CS2 (stereo unspecified)	–	–	–	–	15	–	–
CC(=O)Nc1ccc(NC(=O)CSc2nc3ccccc3nc2N2CCC(C)CC2)cc1	–	–	–	·	45	–	21
O=C(CCSc1nnc2scc(-c3ccccc3)n12)Nc1nc(-c2ccccc2)ns1	–	–	–	·	24	–	46	RORg DNA counter=–
Cc1ccccc1NS(=O)(=O)c1ccc(C(=O)NCC(c2ccccc2)N(C)C)cc1 (stereo unspecified)	–	–	–	–	–	–	·
CN(C)CCN1C(=O)C(O)=C(C(=O)c2ccco2)C1c1ccccc1F (stereo unspecified)	–	–	–	–	–	–	·
CCCCCCOC(=O)C1=C(C)NC(=O)NC1c1ccc2c(c1)OCO2 (stereo unspecified)	–	–	–	–	17	–	–
CN(C)S(=O)(=O)c1ccc(C(=O)OCC(=O)c2csc(N3CCCCC3)n2)cc1	–	–	–	–	24	·	–
CSc1ccc(SC2CN(Cc3ccc(C)cc3)S(=O)(=O)C2)cc1 (stereo unspecified)	–	·	·	·	25	·	28	RORg DNA counter=–
Cc1ccc(-n2nccc2-c2nn(-c3cccc(C(F)(F)F)c3)c(=O)n(C)c2=O)cc1	–	–	–	·	33	–	–
COc1ccc(NC(=O)N2C3CCCC2CC(NC(=O)C2CC2)C3)cc1 (stereo unspecified)	–	–	–	·	–	–	·
CCCCc1nnc(NC(=O)C2CCN(c3ncnc4sc(C)c(C)c34)CC2)s1	–	–	–	–	19	–	–
O=C(CSc1nnc2c(n1)[nH]c1ccc(S(=O)(=O)N3CCOCC3)cc12)Nc1ccc(F)c(F)c1	–	–	–	–	45	–	–
Cc1ccc(N2CCN(C(CCc3ccccc3)C(=O)Nc3c(C)cccc3C)CC2)cc1 (stereo unspecified)	–	·	·	·	–	·	·
Cc1ccn2c(=O)nc(SCC(=O)NCc3ccco3)nc2c1	–	–	–	–	–	–	·
Cc1cccc(NC(=O)c2sc3nc(C)nc(N4CCOCC4)c3c2C)c1	–	·	–	–	–	·	·
CCCCNC(=O)CN(c1cccc(F)c1)S(C)(=O)=O	–	–	–	–	–	–	·
O=C1C2C(C(=O)N1/N=C/c1ccco1)C1C=CC2C12CC2 (stereo unspecified)	–	–	–	·	–	–	·
SMILES	PG9 binder	beta cell repl	iPSC survival up	TAG inh	NR1D1 modulator	T cruzi repl	NR1D1 mod conf	others
COc1ccc(S(=O)(=O)NCC(=O)N(CC(=O)NCc2ccccc2)Cc2ccco2)cc1	–	–	–	·	–	–	·
O=c1c2ccccc2c(-c2ccc(O)cc2)nn1-c1cccc(C(F)(F)F)c1	–	–	–	–	–	–	·
COc1ccc(/C=C/C(=O)c2cc(F)ccc2OC(=O)c2ccc(OC)c(OC)c2)cc1OC	–	–	–	–	–	–	·
O=C(CN1C(=O)c2ccccc2C1=O)NC1CCCCCC1	–	–	–	·	–	–	·
CCN1C(=O)c2cccc3c(N)ccc(c23)C1=O	–	–	–	·	240	–	246	RORg DNA counter=5.3
OC(c1cc(C(F)(F)F)nc2c(C(F)(F)F)cccc12)C1CCCCN1 (stereo unspecified)	–	–	–	–	–	·	·
CCCCN(Cc1ccccc1)S(=O)(=O)c1ccc2c(c1)n(C)c(=O)c(=O)n2C	–	–	–	–	45	–	–
O=C(CC(NC(=O)c1ccccc1Cl)c1ccccc1)NC1=NCCS1 (stereo unspecified)	–	–	–	–	–	–	·
CCCOc1ccc(/C(CC)=N/NC(=O)C2(C)CC2(Br)Br)cc1 (stereo unspecified)	–	–	–	·	34	–	47	RORg DNA counter=–
O=[N+]([O-])c1ccc(Nc2nc(N/N=C/c3cccc(F)c3)nc(N3CCCC3)n2)cc1	–	–	–	·	–	–	·
O=C(Nn1cnc2ccccc2c1=O)c1ccc(Br)cc1	–	–	–	·	–	–	·
O=C(Cn1c(=O)n(CC2CCCO2)c(=O)c2ccccc21)c1ccc(Cl)c(Cl)c1 (stereo unspecified)	–	–	–	–	27	–	24
COc1ccc2c(=O)c3c(=O)n(CCc4ccccc4)c(C(C)C)nc3oc2c1	–	–	–	–	25	–	–
Cn1c(/C(C#N)=C(\O)c2ccc(Br)s2)nc2ccccc21	–	–	–	·	39	–	–
CCCn1c(N)c(C(=O)CSc2nc3ncc(Cl)cc3[nH]2)c(=O)n(C)c1=O	–	–	–	–	66	·	17
Nc1cc(N)nc(SCc2nnnn2-c2ccc(Cl)cc2)n1	–	–	–	·	–	–	·
CCOC(=O)c1c(C)n(CCNC(C)=O)c2ccc(OC)cc12	–	–	–	–	–	–	·
O=C(CSc1ccc(-c2ccco2)nn1)NC1CCCCC1	–	–	–	–	–	·	·
CCOC(=O)c1cc(-c2ccccc2)sc1NC(=O)CN1C(=O)NC(CC)(c2ccccc2)C1=O (stereo unspecified)	–	–	–	·	47	66	31
O=C(OCC(=O)c1c[nH]c2ccccc12)c1cc(Br)ccc1O	–	–	–	–	42	–	41	RORg DNA counter=–
COc1ccc([N+](=O)[O-])cc1N(CC(=O)Nc1ccccc1C(=O)N1CCCC1)S(C)(=O)=O	–	–	–	–	–	–	·
COc1ccc(OC)c(CCNC(=O)c2ccc(CS(=O)(=O)c3ccc(Br)cc3)o2)c1	–	–	–	–	–	–	·
COc1ccccc1-n1cnc2sc(-c3ccccc3)cc2c1=O	–	–	–	·	20	–	–
O=C1NC(=O)C(=Cc2ccc(Cl)cc2Cl)S1	–	·	–	–	–	·	·
